Structures are written as SMILES. Active and inactive are the calls of the source. No cut-off for these calls is given here.

We go through twelve molecules from ChEMBL document CHEMBL3739358 (J Med Chem, 2015).

For data set [1], the target named is D(3) dopamine receptor (Rattus norvegicus, UniProt P19020). Kind of data set: Displacement of [3H]Spiroperidol from cloned rat dopamine D3 receptor expressed in HEK293 cells by liquid scintillation counting analysis. The data set is classed as cell-based. In general terms: In a radioligand displacement assay an active substance lowers the binding of a labelled ligand.

The subject of the next data set is HEK293. Kind of data set: Selectivity ratio of Ki for cloned rat dopamine D2L receptor to Ki for cloned rat dopamine D3 receptor expressed in HEK293 cells. The data set is classed as cell-based. In a few lines: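 Competition with [3H]spiroperidol binding at cloned rat D2L and D3 receptors expressed in HEK-293 cells, giving Ki values; the selectivity ratio is D2L Ki divided by D3 Ki. Means ± SEM of 3−6 experiments, each in triplicate.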

In a further data set the target is D(2) dopamine receptor (Rattus norvegicus, UniProt P61169). Put plainly: Displacement of [3H]Spiroperidol from cloned rat dopamine D2L receptor expressed in HEK293 cells by liquid scintillation counting analysis. The data set is classed as cell-based. The essentials:
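Competition with [3H]spiroperidol binding at cloned rat D2L and D3 receptors expressed in HEK-293 cells, giving Ki values; the selectivity ratio is D2L Ki divided by D3 Ki.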

A further data set relates to Rattus norvegicus. Kind of data set: Reversal of reserpine-induced hypolocomotion in Sprague-Dawley rat at 10 umol/kg, ip administered 18 hrs post reserpine challenge measured for 6 hrs relative to reserpine-treated control. The data set is classed as functional, organism-based. The essentials:
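Male and female Sprague−Dawley rats (220−225 g) were given reserpine 5.0 mg/kg sc 18 h beforehand and acclimatized in chambers for 1 h. Drug was given at 10 μmol/kg ip, and horizontal activity was recorded by infrared beam breaks for 6 h in 30 min bins. Three rats per group, compared with saline controls by one-way ANOVA with Dunnett's test.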

A short description of data set [2]: Cytotoxicity against rat PC12 cells at 0.001 to 30 uM by MTT assay relative to control. The class given is cell-based. The settings on record: pc-12, in the assay text read “0.01 to 30 uM” for “0.001 to 30 uM”. In a few lines:
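PC12 cells were grown in RPMI 1640 with 10% heat-inactivated horse serum and 5% FBS at 37 °C, seeded at 17000 cells/well for 24 h, then exposed to 0.01−30 μM compound. Viability was read by MTT (0.5 mg/mL final, 3−4 h), formazan dissolved in methanol:DMSO, A570 with 690 nm background, relative to untreated controls.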
For orientation: Tetrazolium assays rely on reduction of a dye to a coloured formazan, in cell work by metabolically active cells.

Data set [3] can be described thus: Neuroprotective activity against 6-OHDA-induced death of rat PC12 cells assessed as cell viability pretreated for 24 hrs at 20 uM measured 24 hrs post 6-OHDA challenge by MTT assay relative to 6-OHDA-treated control. The note with it: PC-12, read-out: Activity. The data set is classed as functional.
The target of data set [4] is D(2) dopamine receptor (Homo sapiens) (UniProt P14416). Put plainly: Agonist activity at human D2 receptor expressed in CHO cells by [35S]GTPgammaS binding assay relative to dopamine. The class given is functional, cell-based. In a few lines:
(§1)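 Stimulation of [35S]GTPγS binding in CHO cells expressing hD2 or hD3 receptors. EC50 is the concentration giving half-maximal stimulation. […] Mean ± SEM of 3−6 experiments, each in triplicate.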
(In general: GTPγS is a poorly hydrolysed GTP analogue; its binding reports G protein activation.)

In data set [5] the target is T1, D(3) dopamine receptor (Homo sapiens, UniProt P35462). Put plainly: Agonist activity at human D3 receptor expressed in CHO cells by [35S]GTPgammaS binding assay relative to dopamine. The class given is functional, cell-based. The essentials:
as §1

In data set [6] the target is T1, D(3) dopamine receptor. Put plainly: Agonist activity at human D3 receptor expressed in CHO cells by [35S]GTPgammaS binding assay. The class given is functional, cell-based.
A further data set deals with PC-12. Kind of data set: Neuroprotective activity against 6-OHDA-induced death of rat PC12 cells assessed as cell viability pretreated for 24 hrs measured 24 hrs post 6-OHDA challenge by MTT assay relative to 6-OHDA-treated control. The data set is classed as functional, cell-based. The essentials: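 PC12 cells were pretreated with compound for 24 h; the medium was then replaced and 75 μM 6-OHDA added for a further 24 h. Controls received 0.01% DMSO. Viability was measured by MTT (0.5 mg/mL final, 3−4 h, A570/690 nm). Mean ± SD of at least three experiments, each in four to six replicates.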

Data set [7] can be described thus: Antioxidant activity assessed as DPPH free radical scavenging activity after 30 mins. The data set is classed as physicochemical. The settings on record: 0.5 h.
The target in data set [8] is D(2) dopamine receptor (Homo sapiens) (UniProt P14416). The note with it: CHO, 1 uM.
The target is the same in data set [9]. Kind of data set: Antagonist activity against human D2 receptor expressed in CHO cells assessed as inhibition of dopamine-induced [35S]GTPgammaS binding. The class given is functional, cell-based.
The target is the same in data set [10]. The note with it: CHO, 200 nM.

T1 sequence (P35462 whole entry): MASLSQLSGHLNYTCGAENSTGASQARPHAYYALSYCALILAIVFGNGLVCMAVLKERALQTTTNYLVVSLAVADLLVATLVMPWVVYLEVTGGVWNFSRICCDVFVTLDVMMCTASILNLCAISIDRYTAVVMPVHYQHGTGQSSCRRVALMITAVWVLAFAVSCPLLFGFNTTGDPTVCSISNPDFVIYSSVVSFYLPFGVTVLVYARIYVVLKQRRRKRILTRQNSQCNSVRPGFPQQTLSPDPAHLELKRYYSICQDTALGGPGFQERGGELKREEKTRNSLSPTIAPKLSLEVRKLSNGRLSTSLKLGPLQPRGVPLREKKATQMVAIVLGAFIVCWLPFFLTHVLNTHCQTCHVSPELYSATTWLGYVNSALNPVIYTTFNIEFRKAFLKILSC
Chain of D(2) dopamine receptor (Homo sapiens) (P14416 whole entry): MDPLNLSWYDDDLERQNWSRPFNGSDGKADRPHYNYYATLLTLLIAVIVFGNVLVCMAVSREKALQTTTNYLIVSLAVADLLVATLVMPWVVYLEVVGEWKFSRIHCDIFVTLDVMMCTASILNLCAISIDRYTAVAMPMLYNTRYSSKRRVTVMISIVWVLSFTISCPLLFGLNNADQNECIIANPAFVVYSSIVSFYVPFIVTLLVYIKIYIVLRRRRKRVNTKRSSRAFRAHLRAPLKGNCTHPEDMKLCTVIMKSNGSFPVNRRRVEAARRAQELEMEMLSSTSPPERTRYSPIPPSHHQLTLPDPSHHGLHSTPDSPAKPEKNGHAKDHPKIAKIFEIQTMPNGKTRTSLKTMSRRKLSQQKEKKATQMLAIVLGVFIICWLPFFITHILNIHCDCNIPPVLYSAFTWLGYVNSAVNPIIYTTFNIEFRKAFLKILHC
Chain of D(3) dopamine receptor (Rattus norvegicus, UniProt P19020) (P19020 whole entry): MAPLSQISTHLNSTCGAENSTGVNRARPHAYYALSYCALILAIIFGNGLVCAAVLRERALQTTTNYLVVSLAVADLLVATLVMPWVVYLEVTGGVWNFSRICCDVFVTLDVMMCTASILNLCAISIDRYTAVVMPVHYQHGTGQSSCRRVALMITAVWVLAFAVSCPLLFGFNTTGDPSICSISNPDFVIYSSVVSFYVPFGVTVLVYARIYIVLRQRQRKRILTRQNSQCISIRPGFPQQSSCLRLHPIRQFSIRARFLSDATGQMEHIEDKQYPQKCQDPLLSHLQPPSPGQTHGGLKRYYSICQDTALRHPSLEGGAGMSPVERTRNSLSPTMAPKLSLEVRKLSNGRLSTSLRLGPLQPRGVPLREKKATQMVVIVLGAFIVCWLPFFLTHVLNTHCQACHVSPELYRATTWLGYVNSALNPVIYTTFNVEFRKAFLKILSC
Chain of D(2) dopamine receptor (P61169 whole entry): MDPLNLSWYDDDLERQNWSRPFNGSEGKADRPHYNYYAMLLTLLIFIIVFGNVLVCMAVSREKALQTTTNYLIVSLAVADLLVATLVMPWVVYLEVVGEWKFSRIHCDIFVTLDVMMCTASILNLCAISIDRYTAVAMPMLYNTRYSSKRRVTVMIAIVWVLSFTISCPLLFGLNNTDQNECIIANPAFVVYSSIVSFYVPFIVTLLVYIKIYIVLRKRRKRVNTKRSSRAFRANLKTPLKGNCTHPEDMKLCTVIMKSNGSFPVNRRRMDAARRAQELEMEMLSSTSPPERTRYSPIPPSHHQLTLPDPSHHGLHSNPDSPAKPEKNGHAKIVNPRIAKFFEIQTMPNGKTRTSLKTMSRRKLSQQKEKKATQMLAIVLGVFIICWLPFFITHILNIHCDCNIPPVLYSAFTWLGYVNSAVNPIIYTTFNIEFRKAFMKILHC

On to `CCCN(CCN1CCN(Cc2c[nH]c3ccc(Br)cc23)CC1)C1CCc2nc(N)sc2C1` (racemic), for which the results for the inhibitory constant (Ki) at D(3) dopamine receptor [1] and on D(2) dopamine receptor were 12.9 nM and 376 nM, respectively. The Ratio Ki in the data set with HEK293 is 29.
With `CCCN(CCC)CCc1cccc2c1CC(=O)N2`, the outcome in the data set on Rattus norvegicus was Active.
With `CCCN(CCN1CCN(Cc2c[nH]c3cccc(OC)c23)CC1)C1CCc2nc(N)sc2C1` (racemic), the Ki – broadly, the dissociation constant of the complex between target and ligand, obtained from inhibition or displacement – at D(3) dopamine receptor [1] worked out at 25 nM; at D(2) dopamine receptor, 1880 nM. Also, the Ratio Ki in the data set on HEK293 was 75.
For `CCCN(CCN1CCN(c2cc(F)c3[nH]ccc3c2)CC1)[C@H]1CCc2nc(N)sc2C1` the same measures were 3.66 nM, 156 nM and 43.
For the molecule `CCCN(CCN1CCN(c2ccc3cc[nH]c3c2Cl)CC1)[C@H]1CCc2nc(N)sc2C1.O=C(O)C(F)(F)F`, in the data set on Rattus norvegicus, the result was Active. Moreover, the values for the Ki at D(3) dopamine receptor [1] and on D(2) dopamine receptor were 1.15 nM and 16.4 nM, respectively. Besides, the Activity result is “Non-toxic” in data set [2], “Dose-dependent effect” with PC-12 and “Dose-dependent effect” in data set [7]. In addition, the viability at 20 µM in data set [3] was 30%. Further, the maximal effect (Emax) (in general, the maximal effect, on the per cent scale that the assay sets) in data set [4] amounted to 101%; on D(3) dopamine receptor [5], 113%. The EC50 (as a rule, the concentration giving half of the maximal effect) at D(3) dopamine receptor [6] is 1.41 nM.
With `CCCN1CCC[C@@H](c2cccc(O)c2)C1`, the Ke in data set [8] was 383 nM; in [9] it was 372 nM; in data set [10], 362 nM. Further, the results for the Emax (in data set [4]; at D(3) dopamine receptor [5]) were 19.8% and 52%, respectively.
Take `CCCN[C@H]1CCc2nc(N)sc2C1`: in the data set on Rattus norvegicus, the outcome was Active.
In the case of `CCCN(CCN1CCN(Cc2c[nH]c3ccc(OC)cc23)CC1)C1CCc2nc(N)sc2C1` (racemic), the inhibition constant Ki came to 15.9 nM at D(3) dopamine receptor [1] and 1640 nM on D(2) dopamine receptor. In addition, the Ratio Ki in the data set with HEK293 is 101.
In the same order, the values of `CCCN(CCN1CCN(Cc2c[nH]c3cccc(F)c23)CC1)C1CCc2nc(N)sc2C1` (racemic) are 8.87 nM, 992 nM and 112.
In the same order, the values of `CCCN(CCN1CCN(Cc2c[nH]c3cccc(Cl)c23)CC1)C1CCc2nc(N)sc2C1` (racemic) are 13.8 nM, 1160 nM and 84.
In the same order, the values of `CCCN(CCN1CCN(Cc2c[nH]c3ccc(F)cc23)CC1)C1CCc2nc(N)sc2C1` (racemic) are 12.1 nM, 854 nM and 71.
On to `CCCN(CCN1CCN(c2c(Cl)ccc3[nH]ccc23)CC1)[C@H]1CCc2nc(N)sc2C1`, for which the Ki at D(3) dopamine receptor [1] is 0.87 nM; at D(2) dopamine receptor, 74.5 nM. In addition, the Emax in [4] is 87.6%; on D(3) dopamine receptor [5] it was 104%. The molecule further came in with an EC50 at D(3) dopamine receptor [6] of 3.93 nM.
